Test results: ChEMBL document CHEMBL1121929, “[(3-aryl-1,2-benzisoxazol-6-yl)oxy]acetic acids. A new diuretic series” (1982)

system: Canis familiaris; assay: Diuretic activity was measured after oral administration in conscious water loaded dogs at 20 mg/kg after 1 hr; type: functional, Canis lupus familiaris, Urine
How it was run: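 Male mongrel dogs (20–25 kg) were given 20 mL/kg tap water by gavage about 15 h before drug, with water ad libitum overnight. On the test day they received 4 mL/kg tap water hourly for 7 h, and the bladder was emptied at each interval. Drug was gavaged in the 4 mL/kg water load after the third urine sample, with Tween 80 added when it was poorly soluble. Urinary Na+ was measured by flame photometry as the mean excretory rate (μequiv/kg) per interval per animal. Each dog was its own control, using the hour before dosing.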

| SMILES | Oral diuretic activity |
| --- | --- |
| Cc1c(OCC(=O)O)ccc2c(-c3ccccc3F)noc12 | 478.9 u equiv of [Na+] kg-1 hr-1 |
| O=C(O)COc1ccc2c(-c3ccc(Cl)cc3)noc2c1Cl | 41.2 u equiv of [Na+] kg-1 hr-1 |
| O=C(O)COc1ccc2c(-c3ccc(O)cc3F)noc2c1Cl | 43.5 u equiv of [Na+] kg-1 hr-1 |
| O=C(O)COc1ccc2c(-c3ccc(F)cc3)noc2c1Cl | 178.7 u equiv of [Na+] kg-1 hr-1 |
| Cc1ccc(-c2noc3c(Cl)c(OCC(=O)O)ccc23)cc1 | 29.3 u equiv of [Na+] kg-1 hr-1 |
| O=C(O)COc1ccc2c(-c3ccccn3)noc2c1Cl | 61.2 u equiv of [Na+] kg-1 hr-1 |
| O=C(O)COc1ccc2c(-c3cccs3)noc2c1Cl | 77.5 u equiv of [Na+] kg-1 hr-1 |
| O=C(O)COc1ccc2c(-c3cccc(F)c3)noc2c1Cl | 50.6 u equiv of [Na+] kg-1 hr-1 |
| O=C(O)COc1ccc2c(-c3ccc(F)cc3F)noc2c1Cl | 41.7 u equiv of [Na+] kg-1 hr-1 |
| O=C(O)CSc1ccc2c(-c3ccccc3F)noc2c1Cl | 328.4 u equiv of [Na+] kg-1 hr-1 |

system: Canis familiaris; assay: Diuretic activity was measured after oral administration in conscious water loaded dogs at 10 mg/kg after 2 hr

| SMILES | Oral diuretic activity |
| --- | --- |
| CC1(c2ccccc2)Cc2cc(OCC(=O)O)c(Cl)c(Cl)c2C1=O (stereo not drawn) [INDACRINONE] | 1141.4 u equiv of [Na+] kg-1 hr-1 |

system: Mus musculus; assay: The diuretic activity was measured after oral administration in saline loaded mice at 64 mg/kg after 5 hr; type: functional, Urine
How it was run: (§1)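 Mice were dosed orally with drug in 1% saline at 10 mL/kg, at 4 or 64 mg/kg, alongside a vehicle control. There were 10 mice per group, housed 5 per metabolic cage. Pooled urine was analysed for sodium by flame photometry and expressed as mean mequiv/kg/5 h.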

| SMILES | Oral diuretic activity |
| --- | --- |
| CC1(c2ccccc2)Cc2cc(OCC(=O)O)c(Cl)c(Cl)c2C1=O (stereo not drawn) [INDACRINONE] | 7.6 m equiv [Na+] 5hr-1kg-1 |
| Cc1c(OCC(=O)O)ccc2c(-c3ccccc3F)noc12 | 7.24 m equiv [Na+] 5hr-1kg-1 |
| O=C(O)COc1ccc2c(-c3ccc(Cl)cc3)noc2c1Cl | 0.5 m equiv [Na+] 5hr-1kg-1 |
| O=C(O)COc1ccc2c(-c3ccc(O)cc3F)noc2c1Cl | 0.6 m equiv [Na+] 5hr-1kg-1 |
| O=C(O)COc1ccc2c(-c3ccc(F)cc3)noc2c1Cl | 0.4 m equiv [Na+] 5hr-1kg-1 |
| Cc1ccc(-c2noc3c(Cl)c(OCC(=O)O)ccc23)cc1 | 0.6 m equiv [Na+] 5hr-1kg-1 |
| O=C(O)COc1ccc2c(-c3ccccn3)noc2c1Cl | 1 m equiv [Na+] 5hr-1kg-1 |
| O=C(O)COc1ccc2c(-c3cccs3)noc2c1Cl | 1 m equiv [Na+] 5hr-1kg-1 |
| O=C(O)COc1ccc2c(-c3cccc(F)c3)noc2c1Cl | 0.81 m equiv [Na+] 5hr-1kg-1 |
| O=C(O)COc1ccc2c(-c3ccc(F)cc3F)noc2c1Cl | 0.9 m equiv [Na+] 5hr-1kg-1 |
| O=C(O)CSc1ccc2c(-c3ccccc3F)noc2c1Cl | 4.67 m equiv [Na+] 5hr-1kg-1 |

system: Mus musculus; assay: The diuretic activity of compound was measured after oral administration in saline loaded mice at 8 mg/kg after 5h; micro equiv of Na+/kg; type: functional, Urine

| SMILES | Oral diuretic activity |
| --- | --- |
| Cc1c(OCC(=O)O)ccc2c(-c3ccccc3F)noc12 | 1.86 m equiv [Na+] 5hr-1kg-1 |

system: Mus musculus; assay: The diuretic activity was measured after oral administration in saline loaded mice at 4 mg/kg after 5 hr; type: functional, Urine; how it was run: as §1

| SMILES | Oral diuretic activity |
| --- | --- |
| CC1(c2ccccc2)Cc2cc(OCC(=O)O)c(Cl)c(Cl)c2C1=O (stereo not drawn) [INDACRINONE] | 2.1 m equiv [Na+] 5hr-1kg-1 |
| O=C(O)COc1ccc2c(-c3ccc(Cl)cc3)noc2c1Cl | 0.5 m equiv [Na+] 5hr-1kg-1 |
| O=C(O)COc1ccc2c(-c3ccc(O)cc3F)noc2c1Cl | 0.5 m equiv [Na+] 5hr-1kg-1 |
| O=C(O)COc1ccc2c(-c3ccc(F)cc3)noc2c1Cl | 0.4 m equiv [Na+] 5hr-1kg-1 |
| Cc1ccc(-c2noc3c(Cl)c(OCC(=O)O)ccc23)cc1 | 0.8 m equiv [Na+] 5hr-1kg-1 |
| O=C(O)COc1ccc2c(-c3ccccn3)noc2c1Cl | 0.5 m equiv [Na+] 5hr-1kg-1 |
| O=C(O)COc1ccc2c(-c3cccs3)noc2c1Cl | 0.4 m equiv [Na+] 5hr-1kg-1 |
| O=C(O)COc1ccc2c(-c3cccc(F)c3)noc2c1Cl | 0.75 m equiv [Na+] 5hr-1kg-1 |
| O=C(O)COc1ccc2c(-c3ccc(F)cc3F)noc2c1Cl | 0.7 m equiv [Na+] 5hr-1kg-1 |
| O=C(O)CSc1ccc2c(-c3ccccc3F)noc2c1Cl | 1.37 m equiv [Na+] 5hr-1kg-1 |
